In ChEMBL document CHEMBL3853327 (J Med Chem, 2016):
pEC50, pIC50: −log10 of the molar value.

Key:
[1] = Selectivity index, ratio of CC50 for human mock-infected MT4 cells to EC50 for HIV1 3B harboring reverse transcriptase K103N mutant infected in human MT4 cells; assay type: toxicity, cell-based; conditions: MT4 cells (mock-infected for CC50, HIV-1 infected for EC50)
In short: (§1)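 Selectivity index is CC50/EC50. CC50 is the concentration that reduces OD540 of mock-infected MT-4 cells by 50% in the 5-day MTT assay. EC50 is the 50% protection from virus-induced cytopathicity, measured in parallel on infected wells.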

[2] = Inhibition of recombinant wild type HIV1 reverse transcriptase using DIG-dUTP/biotin-dUTP/dTTP assessed as suppression of biotin-dUTP incorporation after 1 hr by ELISA; set-up: species or system Human immunodeficiency virus 1
In short: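 Recombinant WT HIV-1 RT in a Roche colorimetric kit: template plus DIG-dUTP, biotin-dUTP and dTTP, ±inhibitor, 1 h at 37 °C. Product captured on streptavidin plate 1 h at 37 °C, anti-DIG-POD 1 h at 37 °C, ABTS developed at 25 °C, read at OD405. IC50 is the concentration inhibiting biotin-dUTP incorporation by 50%.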

[3] = system: Human immunodeficiency virus 1; experiment: Antiviral activity against wild type HIV1 3B harboring reverse transcriptase infected in human MT4 cells assessed as protection against virus induced cytotoxicity after 5 days by MTT assay; assay type: functional, cell-based; conditions: Human immunodeficiency virus 1, 3B, MT4, 120 h
In short: (§2)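 MTT cytopathicity assay in MT-4 cells (6 × 10^5 cells/mL). Compounds serially diluted 5-fold in triplicate wells, run in parallel on infected and mock-infected cells. Virus added at 100−300 CCID50 per well. Viability read spectrophotometrically at 540 and 690 nm after 5 days, using the median OD of three wells.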

[4] = Selectivity index, ratio of CC50 for human mock-infected MT4 cells to EC50 for HIV1 RES056 harboring reverse transcriptase K103N/Y181C double mutant infected in human MT4 cells; assay type: toxicity, cell-based; conditions: MT4 cells (mock-infected for CC50, HIV-1 infected for EC50); in short: as §1
[5] = system: Human immunodeficiency virus 1; experiment: Antiviral activity against HIV1 3B harboring reverse transcriptase K103N mutant infected in human MT4 cells assessed as protection against virus induced cytotoxicity after 5 days by MTT assay; assay type: functional, cell-based; conditions: Human immunodeficiency virus 1, 3B, MT4, 120 h
In short: as §2, with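 “wells. EC50 is the concentration giving 50% protection from viral cytopathogenicity.” for “wells.”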

[6] = system: Human immunodeficiency virus 1; experiment: Antiviral activity against HIV1 3B harboring reverse transcriptase F227L/V106A double mutant infected in human MT4 cells assessed as protection against virus induced cytotoxicity after 5 days by MTT assay; assay type: functional, cell-based; conditions: Human immunodeficiency virus 1, 3B, MT4, 120 h
In short: as §2, with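 “wells. EC50 is the concentration giving 50% protection from viral cytopathogenicity.” for “wells.”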

[7] = Selectivity index, ratio of CC50 for human mock-infected MT4 cells to EC50 for HIV1 3B harboring reverse transcriptase F227L/V106A double mutant infected in human MT4 cells; assay type: toxicity, cell-based; conditions: MT4 cells (mock-infected for CC50, HIV-1 infected for EC50); in short: as §1
[8] = system: Human immunodeficiency virus 1; experiment: Potency index, ratio of ETV EC50 to compound EC50 for HIV1 3B harboring reverse transcriptase F227L/V106A double mutant infected in human MT4 cells; assay type: functional
[9] = system: Human immunodeficiency virus 1; experiment: Fold resistance, ratio of EC50 for HIV1 3B harboring reverse transcriptase L100I mutant infected in human MT4 cells to EC50 for wild type HIV1 3B harboring reverse transcriptase infected in human MT4 cells; assay type: functional
In short: (§3)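 Fold resistance is the EC50 against the mutant HIV-1 strain divided by the EC50 against WT IIIB. Both EC50s come from the MT-4 MTT cytoprotection assay (5-day read, 100−300 CCID50 inoculum).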

[10] = system: Human immunodeficiency virus 1; experiment: Fold resistance, ratio of EC50 for HIV1 3B harboring reverse transcriptase Y188L mutant infected in human MT4 cells to EC50 for wild type HIV1 3B harboring reverse transcriptase infected in human MT4 cells; assay type: functional; in short: as §3
[11] = system: Human immunodeficiency virus 1; experiment: Fold resistance, ratio of EC50 for HIV1 3B harboring reverse transcriptase F227L/V106A double mutant infected in human MT4 cells to EC50 for wild type HIV1 3B harboring reverse transcriptase infected in human MT4 cells; assay type: functional; in short: as §3
[12] = biological target: Human immunodeficiency virus type 1 reverse transcriptase (Human immunodeficiency virus 1, UniProt Q72547, K103N/Y181C); experiment: Inhibition of recombinant HIV1 reverse transcriptase K103N/Y181C double mutant using DIG-dUTP/biotin-dUTP/dTTP assessed as suppression of biotin-dUTP incorporation after 1 hr by ELISA
[13] = AUMC (0 to infinity) in Sprague-Dawley rat plasma at 8 mg/kg administered through oral gavage measured at 5 mins to 24 hrs post dosing by LC/MS analysis; assay type: ADME, organism-based; conditions: in vivo
In short: (§4)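 Male Sprague-Dawley rats, ten randomly split into two groups (n = 5), single gavage dose of 8 or 16 mg·kg−1 in PEG 400/normal saline (70/30, V/V). Jugular sinus blood into heparinized tubes at 5 min to 24 h; plasma separated at 2200g for 8 min, stored −20 °C. Methanol precipitation with internal standard, LC-MS quantitation against plasma standard curves. Parameters reported as mean ± SD.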

[14] = VRT (0 to infinity) in Sprague-Dawley rat plasma at 8 mg/kg administered through oral gavage measured at 5 mins to 24 hrs post dosing by LC/MS analysis; assay type: ADME, organism-based; conditions: in vivo; in short: as §4
[15] = Apparent half life in Sprague-Dawley rat plasma at 8 mg/kg administered through oral gavage measured at 5 mins to 24 hrs post dosing by LC/MS analysis; assay type: ADME, organism-based; conditions: in vivo; in short: as §4
[16] = Tmax in Sprague-Dawley rat plasma at 8 mg/kg administered through oral gavage measured at 5 mins to 24 hrs post dosing by LC/MS analysis; assay type: ADME, organism-based; conditions: in vivo; in short: as §4
[17] = Apparent volume of distribution during terminal phase in Sprague-Dawley rat plasma at 8 mg/kg administered through oral gavage measured at 5 mins to 24 hrs post dosing by LC/MS analysis; assay type: ADME, organism-based; conditions: read-out: Vz/F; in short: as §4
[18] = AUC (0 to t) in Sprague-Dawley rat plasma at 16 mg/kg administered through oral gavage measured at 5 mins to 24 hrs post dosing by LC/MS analysis; assay type: ADME, organism-based; set-up: time lower 0.083 hr, dose 16 mg/kg, time upper 24 hr, route oral; in short: as §4
[19] = AUMC (0 to infinity) in Sprague-Dawley rat plasma at 16 mg/kg administered through oral gavage measured at 5 mins to 24 hrs post dosing by LC/MS analysis; assay type: ADME, organism-based; conditions: in vivo; in short: as §4
[20] = Tmax in Sprague-Dawley rat plasma at 16 mg/kg administered through oral gavage measured at 5 mins to 24 hrs post dosing by LC/MS analysis; assay type: ADME, organism-based; conditions: in vivo; in short: as §4
[21] = Apparent volume of distribution during terminal phase in Sprague-Dawley rat plasma at 16 mg/kg administered through oral gavage measured at 5 mins to 24 hrs post dosing by LC/MS analysis; assay type: ADME, organism-based; conditions: read-out: Vz/F; in short: as §4
[22] = Cmax in Sprague-Dawley rat plasma at 16 mg/kg administered through oral gavage measured at 5 mins to 24 hrs post dosing by LC/MS analysis; assay type: ADME, organism-based; set-up: dose 16 mg/kg, route oral; conditions: in vivo; in short: as §4
Mus musculus = experiment: Acute toxicity in Kunming mouse assessed as increase in body weight at 2000 mg/kg, ig after 1 week; assay type: organism-based; conditions: in vivo, po, 168 h
In short: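 Kunming mice (18−22 g), fasted 12 h, then given a single intragastric dose suspended in PEG-400 (100 or 200 mg·mL−1 for 1000 or 2000 mg·kg−1). Six mice per dose group, half male and half female. Deaths and body-weight gain followed for 1 week.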

Cc1cc(C#N)cc(C)c1Oc1nc(NC2CCN(Cc3ccc(S(N)(=O)=O)cc3)CC2)nc2ccsc12
selectivity ratio [1]: > 67400 | pIC50 [2]: 6.52 | pEC50 [3]: 8.85 | selectivity ratio [4]: 53500 | pEC50 [5]: 8.54 | pEC50 [6]: 8.38 | selectivity ratio [7]: > 78100 | Ratio EC50 [8]: 7 | Ratio EC50 [9]: <3 | Ratio EC50 [10]: <3 | Ratio EC50 [11]: <3 | pIC50 [12]: 6.44 | AUMC [13]: 6474.1 ug/L.hr | VRT [14]: 13.31 hr2 | t1/2(app) [15]: 2.51 h | Tmax [16]: 1 h | Vd/F [17]: 38.2 L/kg | AUC(0-t) [18]: 1670 ng·h/mL | AUMC [19]: 7215.795 ug/L.hr | Tmax [20]: 0.8 h | Vd/F [21]: 50.1 L/kg | Cmax [22]: 472 ng/mL | Activity (Mus musculus): Non-Toxic
